Data as given in ChEMBL document CHEMBL4229456, “Salicylic Acid Derivatives Inhibit Oxalate Production in Mouse Hepatocytes with Primary Hyperoxaluria Type 1” (J Med Chem, 2018).
pEC50, pIC50, pKi: −log10 of the molar value. Calls of active or inactive are those of the source. The calls are words filed in the database; no cut-off is given here.

What was measured:
[1] = Half life in mouse liver microsomes at 2 uM in presence of NADPH by LC-HRMS method; format: ADME, microsome
[2] = biological target: T1, 2-Hydroxyacid oxidase 1 (Mus musculus) (UniProt Q9WU19); experiment: Inhibition of glycolate oxidase in C57BL/6 Agxt1-/- mouse hepatocytes using glycolate as substrate assessed as reduction in oxalate production at 2.5 uM after 24 hrs post treatment relative to control; format: cell-based
T1 sequence (whole entry): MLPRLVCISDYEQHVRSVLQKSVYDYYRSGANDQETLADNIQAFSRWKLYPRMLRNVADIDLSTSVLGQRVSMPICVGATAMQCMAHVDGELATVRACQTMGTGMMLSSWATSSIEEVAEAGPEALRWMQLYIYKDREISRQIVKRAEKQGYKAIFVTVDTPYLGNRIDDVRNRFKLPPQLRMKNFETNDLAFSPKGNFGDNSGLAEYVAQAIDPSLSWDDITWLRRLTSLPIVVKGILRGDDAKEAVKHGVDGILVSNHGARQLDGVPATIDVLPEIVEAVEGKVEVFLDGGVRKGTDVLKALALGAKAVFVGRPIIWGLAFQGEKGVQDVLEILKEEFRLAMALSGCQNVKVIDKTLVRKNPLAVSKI
How it was run: (§1)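 Agxt1-/- primary hepatocytes (3.0x10^5 cells/well), serum-free Williams E with 5 mM glycolate, treated at the stated concentrations. Medium oxalate quantified at the stated time by oxalate oxidase kit (H2O2/HRP, MBTH and DMAB, 595 nm) and expressed relative to control.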

[3] = biological target: T2, 2-Hydroxyacid oxidase 1 (Mus musculus, UniProt Q9WU19); experiment: Inhibition of glycolate oxidase in C57BL/6 Agxt1-/- mouse hepatocytes using glycolate as substrate assessed as reduction in oxalate production after 24 hrs; format: cell-based
T2 sequence (Q9WU19 whole entry): T1 sequence (whole entry)
How it was run: (§2)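 Agxt1-/- hepatocytes from male C57BL/6 mice, 3.0x10^5 cells/well, in Williams E with 5% FBS and insulin/hydrocortisone. After 5 h, switched to serum-free medium and treated across a dose range with 5 mM glycolate. Medium harvested at 24, 48 and 72 h; oxalate measured by oxalate oxidase/HRP kit (MBTH/DMAB dye, 595 nm). EC50 from nonlinear regression of log concentration.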

[4] = test system: Hepatocyte; experiment: Cytotoxicity against C57BL/6 Agxt1-/- mouse hepatocytes at 80 uM after 24 to 48 hrs by Celltiter reagent based assay; format: cell-based
How it was run: (§3)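 Agxt1-/- hepatocytes (male C57BL/6, collagenase perfusion) seeded at 1.0x10^4 cells/well in 96-well plates and given the same compound concentrations as the 6-well oxalate cultures. At each time point, CellTiter 96 AQueous One reagent was added and incubated 2 h at 37°C, 5% CO2, with absorbance read at 493 nm.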

[5] = biological target: T1, 2-Hydroxyacid oxidase 1 (Mus musculus); experiment: Potency index, ratio of EC50 for CCPST to EC50 for test compound for inhibition of glycolate oxidase in C57BL/6 Agxt1-/- mouse hepatocytes using glycolate as substrate assessed as reduction in oxalate production after 24 to 72 hrs; format: cell-based
[6] = biological target: T1, 2-Hydroxyacid oxidase 1 (Mus musculus); experiment: Inhibition of glycolate oxidase in C57BL/6 Agxt1-/- mouse hepatocytes using glycolate as substrate assessed as relative oxalate level at 10 uM after 24 hrs; format: cell-based
How it was run: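 Primary Agxt1-/- mouse hepatocytes in 6-well plates, serum-free Williams E with 5 mM glycolate, treated with 10 µM compound. Excreted oxalate measured 24 h later by oxalate oxidase–HRP colorimetric kit (595 nm) and expressed relative to untreated control. Mean ± SD, n = 3, one-way ANOVA.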

[7] = biological target: T2, 2-Hydroxyacid oxidase 1; experiment: Inhibition of glycolate oxidase in C57BL/6 Agxt1-/- mouse hepatocytes using glycolate as substrate assessed as reduction in oxalate production after 48 hrs; format: cell-based; how it was run: as §2
[8] = Activity against horseradish peroxidase by oxalate detection based assay
[9] = test system: Armoracia rusticana; experiment: Inhibition of horseradish peroxidase at 20 uM after 1 min by sulfonated-DCIP dye based assay
How it was run: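 HRP counter-screen without mGO or glycolate: H2O2 (10 µL of 1:10 000) with HRP, sulfonated DCIP and 4-aminoantipyrine under mGO assay conditions, compound added from 1 mM DMSO stock. Absorbance read at 515 nm after 1 min, compared with an H2O2 standard curve. Run in duplicate.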

[10] = biological target: T2, 2-Hydroxyacid oxidase 1; experiment: Inhibition of glycolate oxidase in C57BL/6 Agxt1-/- mouse hepatocytes using glycolate as substrate assessed as reduction in oxalate production after 72 hrs; format: cell-based; how it was run: as §2
[11] = biological target: T1, 2-Hydroxyacid oxidase 1 (Mus musculus); experiment: Inhibition of glycolate oxidase in C57BL/6 Agxt1-/- mouse hepatocytes using glycolate as substrate assessed as reduction in oxalate production at 5 uM after 72 hrs post treatment; format: cell-based; how it was run: as §1
[12] = Drug metabolism in mouse liver microsomes assessed as metabolite formation at 2 uM in presence of NADPH after 60 mins by LC-HRMS method; format: ADME, microsome; details: 1 h
[13] = biological target: T2, 2-Hydroxyacid oxidase 1; experiment: Inhibition of mouse recombinant glycolate oxidase expressed in Escherichia coli using glycolate as substrate by sulfonated DCIP dye-based assay
How it was run: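 Purified recombinant mGO (10 µL at 0.1 µg/µL) with saturating glycolate (22.2 mM) in 50 mM potassium phosphate pH 7. Compound at 0.2 µM–0.2 mM; H2O2 detected by HRP-coupled sulfonated DCIP/4-aminoantipyrine dye at 515 nm. IC50 from nonlinear dose-response fitting.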

[14] = biological target: T1, 2-Hydroxyacid oxidase 1 (Mus musculus); experiment: Potency index, ratio of EC50 for CCPST to EC50 for test compound for inhibition of glycolate oxidase in C57BL/6 Agxt1-/- mouse hepatocytes using glycolate as substrate assessed as reduction in oxalate production after 24 hrs; format: cell-based
[15] = biological target: T1, 2-Hydroxyacid oxidase 1 (Mus musculus); experiment: Inhibition of glycolate oxidase in C57BL/6 Agxt1-/- mouse hepatocytes using glycolate as substrate assessed as reduction in oxalate production at 12.5 uM after 24 hrs post treatment relative to control; format: cell-based; how it was run: as §1
[16] = biological target: T1, 2-Hydroxyacid oxidase 1 (Mus musculus); experiment: Inhibition of glycolate oxidase in C57BL/6 Agxt1-/- mouse hepatocytes using glycolate as substrate assessed as reduction in oxalate production at 12.5 uM after 48 hrs post treatment relative to control; format: cell-based; how it was run: as §1
[17] = test system: Hepatocyte; experiment: Cytotoxicity against C57BL/6 Agxt1-/- mouse hepatocytes after 24 to 48 hrs by Celltiter reagent based assay; format: cell-based; how it was run: as §3
[18] = biological target: T2, 2-Hydroxyacid oxidase 1; experiment: Inhibition of mouse recombinant glycolate oxidase expressed in Escherichia coli using glycolate as substrate by Dixon plot and Cornish-Bowden plot analysis
How it was run: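 Recombinant mGO held at constant enzyme concentration and tested with increasing inhibitor at several glycolate concentrations in the HRP/DCIP 515 nm assay. Inhibition type read from Cornish-Bowden and Dixon plots; Ki taken as the intersection of the lines.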

[19] = biological target: T1, 2-Hydroxyacid oxidase 1 (Mus musculus); experiment: Inhibition of mouse recombinant glycolate oxidase expressed in Escherichia coli at 25 uM using glycolate as substrate after 1 min by sulfonated DCIP dye-based assay relative to control
[20] = biological target: T1, 2-Hydroxyacid oxidase 1 (Mus musculus); experiment: Inhibition of glycolate oxidase in C57BL/6 Agxt1-/- mouse hepatocytes using glycolate as substrate assessed as reduction in oxalate production at 6.25 uM after 24 hrs post treatment relative to control; format: cell-based; how it was run: as §1

| Structure (SMILES) | half-life at 2 µM [1] [min] | inhibition [2] [%] | pEC50 [3] | Activity [4] | Ratio EC50 [5] | fold change (FC) [6] | pEC50 [7] | pEC50 [8] | inhibition [9] [%] | pEC50 [10] | inhibition [11] | Drug metabolism [12] | pIC50 [13] | Ratio EC50 [14] | inhibition [15] [%] | inhibition [16] [%] | Activity [17] | pKi [18] | inhibition [19] [%] | inhibition [20] [%] |
| --- | --- | --- | --- | --- | --- | --- | --- | --- | --- | --- | --- | --- | --- | --- | --- | --- | --- | --- | --- | --- |
| O=C(O)c1cc(-c2ccco2)ccc1O | 61.9 | 26.5 | 5.44 | Toxic | 7 | 0 | 5.10 | 4.74 | 12.6 | 5.04 | Active | Metabolite_Notdetected |  |  |  |  |  |  |  |  |
| O=Cc1ccc(-c2ccc(O)c(C(=O)O)c2)o1 | 13.3 |  | 5.46 |  | 7 | 0 | 5.08 |  |  | 4.95 |  |  | 4.42 | 5 | 106 | 62.3 | Non-Toxic | 4.33 | 42.7 | 67.3 |
